Usually IC50 stands for the concentration that gives 50% inhibition.

The results in this text go back to ChEMBL document CHEMBL4823259, “Bufadienolides from the Eggs of the Toad Bufo bufo gargarizans and Their Antimelanoma Activities” (J Nat Prod, 2021).

A short description of data set [1]: Toxicity in zebra fish larvae assessed as pericardial edema at 100 uM measured at 48 hpf by stereomicroscopic analysis. More on the design: species or system Danio rerio. Particulars: zebrafish, 48 h. An outline of the steps: (§1)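 Zebrafish larvae at 48 hpf, kept at 28.5 °C in E3 medium, treated with compound; survival and pathological changes (e.g. pericardial edema) checked by stereomicroscope every 12 h.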

For data set [2], the species on record is Danio rerio. The data set can be described thus: Antiangiogenic activity in transgenic Tg(fli1:GFP) zebra fish embryo assessed as reduction in angiogenic sprouts at 20 uM measured at 48 hrs postfertilization by fluorescence microscopy. Type of data set: functional, organism-based. An outline of the steps:
(§2)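 Tg:Fli1-GFP embryos selected at 12 hpf, 30 per well, 28.5 °C in E3 medium, exposed to compound (20 μM); chorions broken at 24 hpf; at 48 hpf ISVs and angiogenic sprouts counted by fluorescence microscopy. Sorafenib (1 μM) positive control; mean, SD; one-way ANOVA with Tukey post hoc test.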

Data set [3] relates to SK-MEL. Description: Cytotoxicity against human SK-MEL cells assessed as reduction in cell viability measured after 48 hrs by MTT assay. Type of data set: functional, cell-based. An outline of the steps:
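MTT assay: SK-MEL-1 cells (DMEM, 10% FBS, 37 °C, 5% CO2) seeded 10⁴/well for 24 h, then exposed to a range of concentrations for 48 h; MTT added for 4 h at 37 °C, formazan dissolved in DMSO, absorbance 570 nm. IC50 as mean ± SD, three independent experiments.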
On the technique in general: Tetrazolium dyes change colour on reduction, which living cells bring about.

Data set [4] concerns the target Vascular endothelial growth factor receptor 2 (Danio rerio) (UniProt Q5GIT4). The data set can be described thus: Inhibition of VEGFR2 mediated angiogenesis in transgenic Tg(flk1:GFP) zebra fish embryo at 20 uM measured at 48 hrs postfertilization by fluorescence microscopy. An outline of the steps:
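Tg:Flk1-GFP (VEGFR2 reporter) embryos treated from 12 hpf at 20 μM, 28.5 °C in E3 medium; chorions removed at 24 hpf; ISV and sprout numbers counted at 48 hpf under fluorescence microscope. Sorafenib (1 μM) positive control; one-way ANOVA, Tukey post hoc test.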

Data set [5] concerns SK-MEL. The data set can be described thus: Induction of apoptosis in human SK-MEL cells assessed as increase in cleaved PARP level at 0.2 to 0.8 uM incubated for 48 hrs by Western blot analysis. Type of data set: functional, cell-based. Particulars: dose 0.2-0.8 µM. An outline of the steps:
(§3)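 SK-MEL-1 cells seeded 3 × 10⁵/well for 24 h, treated 48 h; lysed in RIPA buffer with protease and phosphatase inhibitors 15 min at 4 °C; 20 μg protein by SDS-PAGE, PVDF transfer, PARP immunoblot with ECL detection; β-actin loading control. Sorafenib (10 μM) positive control.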
(Immunoblotting shows a protein as a band on a membrane.)

The species named for data set [6] is Danio rerio. Description: Antiangiogenic activity in transgenic Tg(fli1:GFP) zebra fish embryo assessed as reduction in intersegmental blood vessels at 20 uM measured at 48 hrs postfertilization by fluorescence microscopy. Type of data set: functional, organism-based. An outline of the steps: as §2
The test system of data set [7] is SK-MEL. Description: Induction of apoptosis in human SK-MEL cells assessed as increase in cleaved PARP level at 10 uM incubated for 48 hrs by Western blot analysis. Type of data set: functional, cell-based. An outline of the steps: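 SK-MEL-1 cells (DMEM, 10% FBS, 37 °C, 5% CO2) were seeded at 3 × 10⁵/well for 24 h, then treated for 48 h. They were lysed in RIPA buffer with PMSF, orthovanadate, DTT and phosphatase inhibitor for 15 min at 4 °C, and protein was quantified by BCA. 20 μg was run on SDS-PAGE and blotted to PVDF, with primary antibody overnight at 4 °C and secondary 1 h at room temperature. Detection was by ECL, with β-actin as loading control.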

Data set [8] relates to SK-MEL. The data set can be described thus: Anti-melanoma activity against human SK-MEL cells xenografted in yolk of zebra fish at 0.5 uM measured after 48 hrs by CM-Dil staining based fluorescence microscopic analysis. Type of data set: functional, cell-based. The procedure, abridged: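 SK-MEL-1 cells were prestained with CM-DiI (2 μM) and microinjected into the superficial yolk near the perivitelline space of 2 dpf zebrafish. Embryos were kept in E3 medium, treated for 48 h at 28.5 °C, then immobilized. CM-DiI fluorescence was imaged by fluorescence microscopy alongside bright field, and the melanoma area was outlined.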
Background: A xenograft is tissue or cells of one species grown in another, often human tumour cells in immunodeficient mice.

Data set [9] is described as follows: Toxicity in zebra fish larvae at 100 uM measured at 48 hpf by stereomicroscopic analysis. More on the design: species or system Danio rerio. The following applies: zebrafish, 48 h. The procedure, abridged: as §1
The subject of data set [10] is SK-MEL. Description: Induction of apoptosis in human SK-MEL cells assessed as increase in cleaved PARP level at 0.5 to 1 uM incubated for 48 hrs by Western blot analysis. Particulars: dose 0.5-1 µM. Type of data set: functional, cell-based. An outline of the steps: as §3
For data set [11], the system named is SK-MEL. The data set can be described thus: Anti-melanoma activity against human SK-MEL cells xenografted in yolk of zebra fish at 10 uM measured after 48 hrs by CM-Dil staining based fluorescence microscopic analysis. Type of data set: functional, cell-based. An outline of the steps: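 SK-MEL-1 cells prelabelled with CM-DiI (2 μM) microinjected into superficial yolk near perivitelline space of 2 dpf zebrafish embryos; treated 48 h at 28.5 °C; CM-DiI fluorescence of tumour mass imaged by fluorescence microscopy in immobilized fish. Sorafenib (0.5 μM) positive control.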

A short description of data set [12]: Toxicity in zebra fish larvae assessed as curved tail at 100 uM measured at 48 hpf by stereomicroscopic analysis. Set-up: species or system Danio rerio. Particulars: zebrafish, 48 h. An outline of the steps: as §1
Data set [13] relates to SK-MEL. The data set can be described thus: Induction of apoptosis in human SK-MEL cells assessed as increase in cleaved PARP level at 0.1 to 0.5 uM incubated for 48 hrs by Western blot analysis. Type of data set: functional, cell-based. The following applies: dose 0.1-0.5 µM. The procedure, abridged:
as §3

Data set [14] in a line: Toxicity in zebra fish larvae assessed as death at 100 uM measured at 48 hpf by stereomicroscopic analysis. Particulars: zebrafish, 48 h. More on the design: species or system Danio rerio. An outline of the steps:
as §1

Each structure is given as a SMILES string. Activity calls are given as the source filed them. The calls are words filed in the database; no cut-off is given here.

Chain of Vascular endothelial growth factor receptor 2 (Danio rerio) (Q5GIT4 whole entry): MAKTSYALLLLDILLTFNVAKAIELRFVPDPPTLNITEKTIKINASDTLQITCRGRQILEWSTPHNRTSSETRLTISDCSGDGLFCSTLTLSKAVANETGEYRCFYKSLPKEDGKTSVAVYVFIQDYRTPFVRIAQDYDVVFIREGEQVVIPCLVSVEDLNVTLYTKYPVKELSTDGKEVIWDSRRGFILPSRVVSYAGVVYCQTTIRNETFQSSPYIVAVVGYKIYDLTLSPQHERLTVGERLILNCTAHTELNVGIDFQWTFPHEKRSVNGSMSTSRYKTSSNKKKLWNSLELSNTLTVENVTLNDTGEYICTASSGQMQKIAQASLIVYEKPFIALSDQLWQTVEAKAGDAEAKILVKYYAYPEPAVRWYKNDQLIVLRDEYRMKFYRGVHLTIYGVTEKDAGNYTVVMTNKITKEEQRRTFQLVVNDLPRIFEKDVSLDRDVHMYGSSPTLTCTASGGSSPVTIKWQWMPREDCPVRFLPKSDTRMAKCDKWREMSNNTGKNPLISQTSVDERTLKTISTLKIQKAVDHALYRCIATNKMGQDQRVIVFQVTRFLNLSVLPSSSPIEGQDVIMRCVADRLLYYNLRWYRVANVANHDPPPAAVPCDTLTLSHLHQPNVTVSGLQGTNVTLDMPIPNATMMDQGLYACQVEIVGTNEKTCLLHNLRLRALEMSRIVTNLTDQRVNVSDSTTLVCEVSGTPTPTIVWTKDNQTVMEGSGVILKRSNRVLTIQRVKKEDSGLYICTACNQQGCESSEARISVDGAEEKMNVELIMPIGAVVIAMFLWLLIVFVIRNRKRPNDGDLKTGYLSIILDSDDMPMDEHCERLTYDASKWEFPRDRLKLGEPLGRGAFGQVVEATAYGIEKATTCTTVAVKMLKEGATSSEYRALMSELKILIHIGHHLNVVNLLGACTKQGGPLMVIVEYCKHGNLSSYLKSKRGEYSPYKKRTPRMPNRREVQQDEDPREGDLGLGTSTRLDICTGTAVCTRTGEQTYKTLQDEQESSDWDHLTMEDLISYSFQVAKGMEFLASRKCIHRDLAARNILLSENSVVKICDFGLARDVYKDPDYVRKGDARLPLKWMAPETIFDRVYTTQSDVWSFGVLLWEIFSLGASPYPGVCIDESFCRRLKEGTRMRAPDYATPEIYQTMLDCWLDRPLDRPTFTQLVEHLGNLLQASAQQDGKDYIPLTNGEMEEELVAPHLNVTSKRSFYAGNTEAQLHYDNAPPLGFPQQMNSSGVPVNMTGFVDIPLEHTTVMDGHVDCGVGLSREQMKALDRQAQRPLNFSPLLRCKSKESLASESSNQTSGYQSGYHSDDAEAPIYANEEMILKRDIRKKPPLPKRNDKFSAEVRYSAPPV

In the case of `C[C@]12CC[C@H]3[C@@H](CC[C@]4(O)C[C@@H](O)CC[C@]34C=O)[C@@]1(O)CC[C@@H]2c1ccc(=O)oc1`, the Activity entry in [1] was “Toxic”. The result in the data set listed under Danio rerio [2] and in the data set listed under Danio rerio [6] was Active. The IC50 in the data set on SK-MEL [3] turned out to be 96 nM. Also, the outcome (in data set [4]; in the data set with SK-MEL [5]) was inactive.
For the compound `CNC(=O)c1cc(Oc2ccc(NC(=O)Nc3ccc(Cl)c(C(F)(F)F)c3)cc2)ccn1` [SORAFENIB], the outcome with SK-MEL [7] was inactive. The half-maximal inhibitory concentration (IC50) in the data set with SK-MEL [3] worked out at 10000 nM. In addition, in the data set with SK-MEL [8], the result was Active.
In the case of `C[C@]12CC[C@H]3[C@@H](CC[C@]4(O)C[C@@H](O)CC[C@]34O)[C@@]1(O)CC[C@@H]2c1ccc(=O)oc1`, the result in the data set filed under Danio rerio [2] and in the data set listed under Danio rerio [6] was Active. The IC50 in the data set with SK-MEL [3] worked out at 910 nM. Moreover, in data set [9], the Activity entry is reported as “Non-Toxic”. The result (in data set [4]; in the data set with SK-MEL [10]) was inactive.
Turning to `C[C@]12CC[C@@H]3[C@H]4CC[C@H](O)C[C@@]4(O)CC[C@H]3[C@@]1(O)CC[C@@H]2c1ccc(=O)oc1`, the 50% inhibitory concentration (IC50) with SK-MEL [3] was 280 nM.
Consider `C[C@]12CC[C@H](O)C[C@@]1(O)CC[C@@H]1[C@@H]2CC[C@]2(C)[C@@H](c3ccc(=O)oc3)CC[C@]12O` [TELOCINOBUFAGIN], for which the Activity result in [1], in [12] and in data set [14] was “Toxic” in each case. The result in the data set on SK-MEL [11] and in the data set with SK-MEL [13] was Active. Besides, the result in the data set listed under Danio rerio [2] and in the data set filed under Danio rerio [6] was inactive. The IC50 with SK-MEL [3] is 50 nM.
For the compound `C[C@]12CC[C@H](O)C[C@@]1(O)CC[C@@H]1[C@@H]2CC[C@]2(C)[C@@H](c3ccc(=O)oc3)[C@@H](O)C[C@]12O`, the outcome in the data set listed under Danio rerio [2] and in the data set filed under Danio rerio [6] was inactive. Further, the half-maximal inhibitory concentration (IC50) in the data set with SK-MEL [3] was determined as 700 nM. Also, the Activity entry in data set [9] is “Non-Toxic”.
For `C[C@]12CC[C@H]3[C@@H](CC[C@]4(O)C[C@@H](O)CC[C@]34C(=O)O)[C@@]1(O)CC[C@@H]2c1ccc(=O)oc1`, the result in the data set filed under Danio rerio [2] and in the data set filed under Danio rerio [6] was inactive. Also, in the data set on SK-MEL [3], the IC50 amounted to 290 nM. Also, the Activity result in data set [9] is given as “Non-Toxic”.
Turning to `C[C@]12CC[C@@H]3[C@H]4CC[C@H](O)C[C@@]4(O)CC[C@H]3[C@]13O[C@@H]3C[C@@H]2c1ccc(=O)oc1`, the Activity entry in data set [1], in [12] and in [14] was “Toxic” throughout. In addition, the outcome in the data set listed under Danio rerio [2] and in the data set listed under Danio rerio [6] was inactive. Also, in the data set on SK-MEL [3], the half-maximal inhibitory concentration (IC50) is 3600 nM.
For `C[C@]12CC[C@@H]3C4=C(C[C@H]3[C@@]1(O)CC[C@@H]2c1ccc(=O)oc1)C(=O)C=CCC4`, the Activity result in [1], in [12] and in data set [14] was “Toxic” each time. The outcome in the data set listed under Danio rerio [2] and in the data set filed under Danio rerio [6] was inactive. Besides, in the data set on SK-MEL [3], the half-inhibitory concentration (IC50) came to 3300 nM.
